Measured values: ChEMBL document CHEMBL1138852, “Arylpiperazinylalkylpyridazinones and analogues as potent and orally active antinociceptive agents: synthesis and studies on mechanism of action” (J Med Chem, 2006)
Values joined by “and” are separate entries in the source; they are usually repeats but may differ in a detail not shown here. Equal entries are not always repeated. Active and inactive are the calls of the source.

Tests used:
Mus musculus [1] = assay: Antagonist effect on compound A-induced antinociception in Swiss Albino mouse at 10 mg/kg, ip; format: functional; conditions: route intraperitoneal
How it was run: (§1)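 Mice given antagonist i.p. (yohimbine 3 mg/kg, BRL-44408 1 mg/kg, ARC-239 10 mg/kg) plus compound A 1 mg/kg s.c., or antagonist plus vehicle. Abdominal constriction test: 0.6% acetic acid (10 mL/kg) i.p., stretching movements counted for 10 min beginning 5 min after injection. Groups of 10-15 mice, compared with saline/CMC controls.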

Mus musculus [2] = assay: Antinociceptive activity in Swiss Albino mouse at 5 mg/kg, po by writhing test measured as number of writhes; format: functional
How it was run: (§2)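 Drugs dosed orally 30 min before test, in saline or 1% CMC suspension; yohimbine arm included. 0.6% acetic acid (10 mL/kg) injected i.p., and abdominal constrictions counted for 10 min from 5 min after injection. Values are means of at least two experiments, compared with CMC-treated mice.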

Mus musculus [3] = assay: Antinociceptive activity in Swiss Albino mouse at 20 mg/kg, po by writhing test measured as number of writhes; format: functional; how it was run: as §2
Mus musculus [4] = assay: Antinociceptive activity in Swiss Albino mouse at 20 mg/kg, po by writhing test measured as number of writhes in presence of yohimbine; format: functional; how it was run: as §2
Mus musculus [5] = assay: Antinociceptive activity in Swiss Albino mouse at 20 mg/kg, po by hot plate assay measured as licking latency; format: functional; set-up: unit: s
How it was run: (§3)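 Oral dosing in saline or 1% CMC. Mice placed on a surface held at 52.5 ± 0.1 °C; paw-licking latency (s) timed before treatment and at intervals up to 60 min afterwards. Mice with pretest latency below 12 or above 18 s were excluded. Cutoff 45 s.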

Mus musculus [6] = assay: Antinociceptive activity in Swiss Albino mouse at 3 mg/kg, po by writhing test measured as number of writhes in presence of yohimbine; format: functional
Mus musculus [7] = assay: Antinociceptive activity in Swiss Albino mouse at 3 mg/kg, po by hot plate assay measured as licking latency; format: functional; how it was run: as §3
Mus musculus [8] = assay: Antinociceptive activity in Swiss Albino mouse at 3 mg/kg, ip by abdominal constriction assay; format: functional, Abdomen; conditions: route intraperitoneal
How it was run: (§4)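 Acetic acid writhing in mice: 0.6% acetic acid at 10 mL/kg i.p., with stretching movements counted over 10 min starting 5 min after injection. Compound A 1 mg/kg s.c. or antagonists i.p. Drugs in 0.9% saline or dispersed in 1% carboxymethylcellulose. Groups of 10-15 mice, compared against saline/CMC controls.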

Mus musculus [9] = assay: Antagonist effect on compound A-induced antinociception in Swiss Albino mouse at 3 mg/kg, ip; format: functional; conditions: route intraperitoneal; how it was run: as §1
Mus musculus [10] = assay: Antinociceptive activity in Swiss Albino mouse at 10 mg/kg, po by writhing test measured as number of writhes; format: functional; how it was run: as §2
Mus musculus [11] = assay: Antinociceptive activity in Swiss Albino mouse at 1 mg/kg, sc by abdominal constriction assay; format: functional, Abdomen; conditions: route subcutaneous; how it was run: as §4
Mus musculus [12] = species: Mus musculus; assay: Impairment in mouse rotarod test; format: functional, organism-based
[13] = molecular target: T1, Alpha-2A adrenergic receptor (Rattus norvegicus, UniProt P22909); assay: Binding affinity to adrenergic alpha-2A receptor in Sprague-Dawley rat cortical membranes
T1 sequence (P22909 whole entry): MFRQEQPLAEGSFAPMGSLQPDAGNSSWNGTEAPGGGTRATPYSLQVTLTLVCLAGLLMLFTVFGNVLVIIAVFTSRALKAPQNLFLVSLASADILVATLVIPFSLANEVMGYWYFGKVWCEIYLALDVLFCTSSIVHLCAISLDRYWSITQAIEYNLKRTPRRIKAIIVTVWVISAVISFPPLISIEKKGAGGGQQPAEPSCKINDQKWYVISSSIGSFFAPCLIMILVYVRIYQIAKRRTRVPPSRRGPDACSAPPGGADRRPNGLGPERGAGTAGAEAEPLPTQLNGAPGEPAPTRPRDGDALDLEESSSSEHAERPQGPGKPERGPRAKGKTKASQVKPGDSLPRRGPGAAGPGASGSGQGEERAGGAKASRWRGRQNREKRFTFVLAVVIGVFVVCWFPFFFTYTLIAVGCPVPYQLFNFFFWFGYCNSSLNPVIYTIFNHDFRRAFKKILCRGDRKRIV

Cerebral cortex = assay: Increase in noradrenaline release in Sprague-Dawley rat cortical membranes; format: functional
[14] = molecular target: Norepinephrine transporter (Rattus norvegicus, UniProt Q9WTR4); assay: Inhibition of [3H]noradrenaline uptake in Sprague-Dawley rat brain synaptosomes; format: functional, subcellular
Norepinephrine transporter, sequence (Q9WTR4 whole entry): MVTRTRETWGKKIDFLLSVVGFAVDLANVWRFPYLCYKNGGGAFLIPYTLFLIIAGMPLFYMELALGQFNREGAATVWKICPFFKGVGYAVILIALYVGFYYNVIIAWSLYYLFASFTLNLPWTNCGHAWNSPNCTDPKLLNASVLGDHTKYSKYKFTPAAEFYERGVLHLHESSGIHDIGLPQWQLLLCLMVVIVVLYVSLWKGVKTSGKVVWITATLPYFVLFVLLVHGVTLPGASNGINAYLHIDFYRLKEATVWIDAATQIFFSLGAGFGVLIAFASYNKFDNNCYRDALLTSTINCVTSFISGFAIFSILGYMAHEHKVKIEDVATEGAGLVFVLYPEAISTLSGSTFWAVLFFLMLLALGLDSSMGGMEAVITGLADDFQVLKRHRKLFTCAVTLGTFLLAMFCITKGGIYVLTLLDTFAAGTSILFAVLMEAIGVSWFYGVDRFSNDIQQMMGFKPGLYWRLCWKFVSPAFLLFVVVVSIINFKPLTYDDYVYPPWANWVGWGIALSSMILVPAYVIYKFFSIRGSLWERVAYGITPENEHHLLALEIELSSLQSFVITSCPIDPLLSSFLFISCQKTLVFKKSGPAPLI
How it was run: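 Rat frontal cortex synaptosomes prepared on a sucrose gradient and resuspended in Krebs-type buffer, pH 7.4, with 0.01 mM pargyline. Preincubated 5 min at 37 °C with or without drug, then [3H]-NE added for 6 min. Samples filtered and counted. Active uptake taken as accumulation at 37 °C minus accumulation at 0 °C.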

Mus musculus [15] = assay: Antinociceptive activity in Swiss Albino mouse at 30 mg/kg, po by writhing test measured as number of writhes; format: functional; how it was run: as §2
Mus musculus [16] = assay: Antinociceptive activity in Swiss Albino mouse at 30 mg/kg, po by hot plate assay measured as licking latency; format: functional; how it was run: as §3
Mus musculus [17] = assay: Antinociceptive activity in Swiss Albino mouse at 1 mg/kg, ip by abdominal constriction assay; format: functional, Abdomen; conditions: route intraperitoneal; how it was run: as §4
Mus musculus [18] = assay: Antagonist effect on compound A-induced antinociception in Swiss Albino mouse at 1 mg/kg, ip; format: functional; conditions: route intraperitoneal; how it was run: as §1

Question: `COc1ccccc1N1CCN(CCN2C(=O)c3ccccc3C(C)(C)C2=O)CC1` was tested. Which Activity (Mus musculus [1]) did it give?
Answer: Its Activity is 9.6.

Question: With `Cc1noc2cnn(CCCCN3CCN(c4cccc(Cl)c4)CC3)c(=O)c12` as the compound, how does the Activity (Mus musculus [2]) read?
Answer: Its Activity is 27.2.

Question: `Cc1noc2c(-c3ccccc3)nn(CCC(=O)N3CCN(c4ccc(Cl)cc4)CC3)c(=O)c12` was tested. Which Activity (Mus musculus [3]) did it give?
Answer: Its Activity is 23.5.

Question: And the Activity (Mus musculus [4])?
Answer: Its Activity is 45.4.

Question: What about the Activity (Mus musculus [5]) of the same compound?
Answer: Its Activity is 17.2.

Question: `Cc1cc(C)c2c(-c3ccccc3)nn(CCCN3CCN(c4cccc(Cl)c4)CC3)c(=O)c2n1` was tested. Which Activity (Mus musculus [3]) did it give?
Answer: The Activity was 18.

Question: How did the Activity (Mus musculus [6]) turn out when `COC(=O)[C@@H]1[C@H]2C[C@H]3c4[nH]c5ccccc5c4CCN3C[C@@H]2CC[C@@H]1O` [YOHIMBINE] was run?
Answer: Its Activity is 35.9.

Question: And the Activity (Mus musculus [7])?
Answer: Its Activity is 15.8.

Question: What about the Activity (Mus musculus [8]) of the same compound?
Answer: The Activity was 28.5.

Question: What about the Activity (Mus musculus [9]) of the same compound?
Answer: Its Activity is 27.8.

Question: What does the source list for `O=C1c2ccccc2C(=O)N1CCCN1CCN(c2ccc(F)cc2)CC1`?
Answer: Activity (Mus musculus [3]): 19.4; Activity (Mus musculus [5]): 36.5

Question: Which Activity (Mus musculus [3]) does the source give for `O=C1c2ccccc2C(=O)N1CCN1CCN(c2ccc(F)cc2)CC1` here?
Answer: The Activity was 22.6.

Question: And the Activity (Mus musculus [4])?
Answer: The Activity was 37.9.

Question: Which Activity (Mus musculus [3]) does the source give for `Cc1nn(CCCN2CCN(c3cccc(Cl)c3)CC2)c(=O)c2nn(-c3ccccc3)c(C)c12` here?
Answer: Its Activity is 10.3.

Question: Which Activity (Mus musculus [3]) does the source give for `Cc1noc2c(-c3ccccc3)nn(CCC(=O)N3CCN(c4cccc(Cl)c4)CC3)c(=O)c12` here?
Answer: Its Activity is 22.1.

Question: And the Activity (Mus musculus [4])?
Answer: The Activity was 41.3.

Question: `Cc1noc2c(-c3ccccc3[N+](=O)[O-])nn(CCCN3CCN(c4cccc(Cl)c4)CC3)c(=O)c12` was tested. Which Activity (Mus musculus [3]) did it give?
Answer: The Activity was 31.7.

Question: With `N#Cc1cccc(N2CCN(CCCn3ncc4ccccc4c3=O)CC2)c1` as the compound, how does the Activity (Mus musculus [10]) read?
Answer: Its Activity is 17.2.

Question: Which Activity (Mus musculus [11]) does the source give for `Cc1noc2c(-c3ccccc3)nn(CCCN3CCN(c4cccc(Cl)c4)CC3)c(=O)c12` here?
Answer: Its Activity is 11.6.

Question: And the Activity (Mus musculus [12])?
Answer: Its Activity is “inactive”.

Question: And the Ki [13]?
Answer: The Ki was over 1000 nM.

Question: And the Activity (Cerebral cortex)?
Answer: Its Activity is “Dose-dependent effect”.

Question: And the IC50 [14]?
Answer: Its IC50 is 130 nM.

Question: For `Cc1noc2c(-c3ccccc3)nn(CCCCN3CCN(c4cccc(Cl)c4)CC3)c(=O)c12`, which Activity (Mus musculus [3]) is on record?
Answer: Its Activity is 30.6.

Question: `Cc1noc2cnn(CCCN3CCN(c4cccc(Cl)c4)CC3)c(=O)c12` was tested. Which Activity (Mus musculus [3]) did it give?
Answer: The Activity was 11.9.

Question: What about the Activity (Mus musculus [4]) of the same compound?
Answer: Its Activity is 27.4.

Question: What about the Activity (Mus musculus [5]) of the same compound?
Answer: Its Activity is 27.7.

Question: `CC(CN1CCN(c2cccc(Cl)c2)CC1)Cn1ncc2ccccc2c1=O` (centres undefined) was tested. Which Activity (Mus musculus [3]) did it give?
Answer: Its Activity is 36.7.

Question: With `Cc1noc2c(-c3ccccc3)nn(CCCN3CCN(c4ccc(Cl)cc4)CC3)c(=O)c12` as the compound, how does the Activity (Mus musculus [3]) read?
Answer: Its Activity is 27.1.

Question: With `O=c1c2ccccc2cnn1CCCN1CCN(c2ccc(Cl)cc2)CC1` as the compound, how does the Activity (Mus musculus [3]) read?
Answer: Its Activity is 23.9.

Question: How did the Activity (Mus musculus [3]) turn out when `O=c1c2ccccc2cnn1CCCCN1CCN(c2cccc(Cl)c2)CC1` was run?
Answer: The Activity was 28.5.

Question: How did the Activity (Mus musculus [3]) turn out when `Cc1noc2c(-c3ccccc3)nn(CCN3CCN(c4cccc(Cl)c4)CC3)c(=O)c12` was run?
Answer: Its Activity is 23.6.

Question: And the Activity (Mus musculus [4])?
Answer: Its Activity is 37.2.

Question: What about the Activity (Mus musculus [5]) of the same compound?
Answer: Its Activity is 15.4.

Question: For `Cc1noc2c(-c3ccccc3)nn(CCCN3CCN(c4ccccn4)CC3)c(=O)c12`, which Activity (Mus musculus [15]) is on record?
Answer: Its Activity is 30.2.

Question: What about the Activity (Mus musculus [16]) of the same compound?
Answer: Its Activity is 15.1.

Question: `Cc1noc2c(-c3ccccc3)nn(CC(C)CN3CCN(c4cccc(Cl)c4)CC3)c(=O)c12` (centres undefined) was tested. Which Activity (Mus musculus [3]) did it give?
Answer: Its Activity is 35.5.

Question: Which Activity (Mus musculus [3]) does the source give for `Cc1noc2c(-c3ccc([N+](=O)[O-])cc3)nn(CCCN3CCN(c4cccc(Cl)c4)CC3)c(=O)c12` here?
Answer: The Activity was 26.8.

Question: For `Cc1noc2c(-c3ccccc3)nn(CCCN3CCN(c4ccc(F)cc4)CC3)c(=O)c12`, which Activity (Mus musculus [15]) is on record?
Answer: Its Activity is 39.2.

Question: And the Activity (Mus musculus [16])?
Answer: Its Activity is 17.6.

Question: Which Activity (Mus musculus [3]) does the source give for `Cc1noc2c(-c3ccccc3)nnc(SCCCN3CCN(c4ccc(F)cc4)CC3)c12` here?
Answer: The Activity was 28.6.

Question: Which results are given for `CCOC(=O)CCn1nc(-c2ccccc2)c2onc(C)c2c1=O`?
Answer: Activity (Mus musculus [3]): 32.7; Activity (Mus musculus [5]): 17.4

Question: With `Cc1onc2c(=O)n(CCCN3CCN(c4cccc(Cl)c4)CC3)nc(-c3cccs3)c12` as the compound, how does the Activity (Mus musculus [3]) read?
Answer: Its Activity is 16.2.

Question: What does the source list for `Cc1noc2c(-c3ccccc3N)nn(CCCN3CCN(c4cccc(Cl)c4)CC3)c(=O)c12`?
Answer: Activity (Mus musculus [3]): 28; Activity (Mus musculus [5]): 16.5

Question: With `CC1c2ccccc2CN1CC1=NCCN1` (centres undefined) as the compound, how does the Activity (Mus musculus [17]) read?
Answer: Its Activity is 32.9.

Question: What about the Activity (Mus musculus [18]) of the same compound?
Answer: Its Activity is 33.4.

Question: For `O=C1c2ccccc2C(=O)N1CCCN1CCN(c2cccc(Cl)c2)CC1`, which Activity (Mus musculus [3]) is on record?
Answer: The Activity was 34.9.

Question: And the Activity (Mus musculus [5])?
Answer: The Activity was 16.2.

Question: For `O=c1c2ccccc2cnn1CCCN1CCN(c2cccc(Cl)c2)CC1`, which Activity (Mus musculus [3]) is on record?
Answer: The Activity was 8.2.

Question: What about the Activity (Mus musculus [4]) of the same compound?
Answer: Its Activity is 31.8.

Question: And the Activity (Mus musculus [5]; 20 mg/kg)?
Answer: The Activity was 28 and 83%.
